From ChEMBL document CHEMBL4354825, “Design and Synthesis of Basic Selective Estrogen Receptor Degraders for Endocrine Therapy Resistant Breast Cancer” (J Med Chem, 2019)
Activity calls are given as the source filed them. The rule behind the calls is not given here.

Experiments:
[1] = AUClast in C57BL/6 mouse at 5 mg/kg, iv measured upto 24 hrs by LC-MS/MS analysis; assay type: ADME, organism-based; design: time < 24 hr, dose 5 mg/kg, route intravenous; details: in vivo
Procedure, shortened: (§1)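 Full PK run by a contract lab. Dosing was 50 mg/kg p.o. in water and 10% SBE-β-CD/PEG-400 (9:1 v/v), and 5 mg/kg i.v. Sampling at 0.25, 0.5, 1, 2, 4, 8 and 24 h (N = 5). Plasma samples were diluted in 50% acetonitrile and quantified by LC-MS/MS against standards serially diluted in 50% acetonitrile. Brain was also sampled after the oral dose.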

Rattus norvegicus = test: Induction of uterotrophic activity in Sprague-Dawley rat assessed as increase in uterine weight at 10 mg/kg, po administered for 3 days and measured after 24 hrs of last dosing by hematoxylin eosin staining based imaging analysis; assay type: functional, organism-based
Procedure, shortened: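 Female Sprague-Dawley rats were dosed from day 19 of age once daily for 3 days: 10 mg/kg p.o. in 2% Tween 80/0.5% methylcellulose. EE2 (0.1 mg/kg p.o., peanut oil) was the positive control. Uteri were excised and weighed 24 h after the last dose; one half was fixed in 4% paraformaldehyde for H&E histology.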

[2] = Half life in C57BL/6 mouse at 5 mg/kg, iv measured upto 24 hrs by LC-MS/MS analysis; assay type: ADME, organism-based; details: in vivo; procedure, shortened: as §1
[3] = Plasma concentration in C57BL/6 mouse at 100 mg/kg, po measured after 0.5 hrs by LC/MS-MS analysis; assay type: ADME, organism-based
Procedure, shortened: (§2)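 PK screen in female C57BL/6 mice (N = 3 per time point). Dosed by gavage at 100 mg/kg in HPβD/PEG-400. Plasma and brain were taken from perfused mice at 30 and 120 min. Quantified by LC-MS/MS in MRM mode, with standard curves in each matrix and a common internal standard. Values are mean and s.d.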

[4] = Drug concentration in C57BL/6 mouse brain at 100 mg/kg, po measured after 2 hrs by LC/MS-MS analysis; assay type: ADME, organism-based; details: read-out: Drug uptake; procedure, shortened: as §2
[5] = Plasma concentration in C57BL/6 mouse at 100 mg/kg, po measured after 2 hrs by LC/MS-MS analysis; assay type: ADME, organism-based; procedure, shortened: as §2
[6] = Half life in CD-1 mouse plasma at 50 mg/kg, po measured upto 24 hrs by LC-MS/MS analysis; details: in vivo
Homo sapiens [7] = species: Homo sapiens; test: Cytotoxicity against human MCF7:WS8 3D spheroid cells assessed as reduction in tumor spheroid size at 10 nM incubated for 14 days
[8] = target: T1, Estrogen receptor (Homo sapiens) (UniProt P03372); test: Inhibition of ERalpha in human MCF7:WS8 cells assessed as increase in degradation of ERalpha incubated for 24 hrs by In-Cell Western assay relative to control; assay type: cell-based
T1 sequence (whole entry): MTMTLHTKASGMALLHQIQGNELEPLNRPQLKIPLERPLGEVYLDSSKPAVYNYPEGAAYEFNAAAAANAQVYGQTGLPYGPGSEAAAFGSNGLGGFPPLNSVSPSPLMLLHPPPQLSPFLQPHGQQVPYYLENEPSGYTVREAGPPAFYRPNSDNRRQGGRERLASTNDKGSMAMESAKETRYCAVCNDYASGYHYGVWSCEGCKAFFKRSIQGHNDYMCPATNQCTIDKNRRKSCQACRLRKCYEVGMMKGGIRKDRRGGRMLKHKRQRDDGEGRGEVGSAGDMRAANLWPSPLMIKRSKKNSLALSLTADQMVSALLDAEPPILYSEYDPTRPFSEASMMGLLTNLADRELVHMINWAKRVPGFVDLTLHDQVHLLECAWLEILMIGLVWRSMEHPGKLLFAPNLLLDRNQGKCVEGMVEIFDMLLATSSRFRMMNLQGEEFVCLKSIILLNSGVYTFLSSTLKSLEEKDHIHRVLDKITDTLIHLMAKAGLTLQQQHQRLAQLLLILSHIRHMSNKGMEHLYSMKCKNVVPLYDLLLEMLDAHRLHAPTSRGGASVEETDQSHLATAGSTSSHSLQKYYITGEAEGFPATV
Procedure, shortened: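 MCF7:WS8 cells were estrogen-stripped for 2 days and plated at 2.5 × 10^4 per well. After 48 h they were treated for 24 h. ERα was detected by in-cell western (H10 antibody), with signal normalized to CellTag 700.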

[9] = AUClast in CD-1 mouse plasma at 50 mg/kg, po measured upto 24 hrs by LC-MS/MS analysis; details: in vivo
[10] = AUClast/D in CD-1 mouse at 5 mg/kg, iv measured upto 24 hrs by LC-MS/MS analysis; details: in vivo
[11] = Tmax in CD-1 mouse plasma at 50 mg/kg, po measured upto 24 hrs by LC-MS/MS analysis; details: in vivo
MCF7:TAM1 = test: Antitumor activity against human MCF7:TAM1 cells xenografted in athymic nude mouse assessed as tumor regression at 100 mg/kg, po measured after 4 weeks; assay type: functional, organism-based
Procedure, shortened: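 MCF7:TAM1 cells were implanted into mammary fat pads of ovariectomized 4–6-week-old athymic nude mice carrying subcutaneous E2 silastic capsules (1.0 cm). Dosing was 100 mg/kg/day p.o. in 10% HPCD/PEG-400 (9:1). Tumor area was measured weekly by calipers as (length/2)×(width/2)×π.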

Mus musculus = test: In vivo degradation of ERalpha in C57BL/6 mouse at 50 mg/kg, po administered for 3 days and measured on day 3 by Western blot analysis; assay type: functional, organism-based
Procedure, shortened: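 Female C57BL/6J mice aged 9–12 weeks were dosed at 50 mg/kg p.o. in PEG 400/10% HPCD (1:9 v/v). Regimens were a single dose with sacrifice at 5 h, or 3 daily doses with sacrifice 5 h (n = 5) or 7 h (n = 6) after the last dose. Ovaries and uterus were homogenized, 20 μg protein was run by SDS-PAGE, and the blot was probed for ERα and normalized to β-actin.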

Homo sapiens [12] = species: Homo sapiens; test: Cytotoxicity against human MCF7:WS8 3D spheroid cells assessed as reduction in tumor cell viability at 10 nM incubated for 14 days by celltiter-glo 3D cell viability assay
[13] = AUC (0 to infinity) in C57BL/6 mouse brain at 50 mg/kg, po measured upto 24 hrs by LC-MS/MS analysis; assay type: ADME, organism-based; design: dose 50 mg/kg, route oral, time infinity; details: in vivo; procedure, shortened: as §1
[14] = AUC (0 to infinity) in C57BL/6 mouse at 5 mg/kg, iv measured upto 24 hrs by LC-MS/MS analysis; assay type: ADME, organism-based; design: dose 5 mg/kg, route intravenous, time infinity; details: in vivo; procedure, shortened: as §1
T47D = test: Cytotoxicity against human T47D 3D spheroid cells assessed as reduction in tumor cell viability at 10 nM incubated for 14 days by celltiter-glo 3D cell viability assay
[15] = Cmax in C57BL/6 mouse brain at 50 mg/kg, po measured upto 24 hrs by LC-MS/MS analysis; assay type: ADME, organism-based; design: dose 50 mg/kg, route oral; details: in vivo; procedure, shortened: as §1
[16] = target: T1, Estrogen receptor (Homo sapiens); test: Induction of degradation of ERalpha in human MCF7:WS8 cells at 100 nM in presence of MG-132 incubated for 24 hrs by Western blot analysis; assay type: cell-based

- AUClast [1]: 766 ng·h/mL
- t1/2 [2]: 1.68 h
- concentration at 0.5 h [3]: 2490 nM
- concentration at 2 h [4]: 1250 nM
- concentration at 2 h [5]: 2150 nM
- t1/2 [6]: 4.48 h
- Efficacy [8]: 92%
- AUClast [9]: 1678 ng·h/mL
- AUClast/dose [10]: 153 ng·h/mL
- Tmax [11]: 1 h
- AUC [13]: 3450 ng·h/mL
- AUC [14]: 778 ng·h/mL
- Cmax [15]: 635 ng/mL
- Activity [16]: inactive
SMILES: Cc1cc(F)cc(C)c1C(=O)c1sc2cc(O)ccc2c1Oc1ccc(OC2CN(CCCF)C2)cc1
- Activity (Rattus norvegicus): inactive
- Activity (Homo sapiens [7]): Active
- Activity (MCF7:TAM1): Active
- Activity (Mus musculus): Active
- Activity (Homo sapiens [12]): Active
- Activity (T47D): Active
